Experimental data: ChEMBL document CHEMBL1152251, “Preparation of (4,4-difluoro-1,2,3,4-tetrahydro-5H-1-benzazepin-5-ylidene)acetamide derivatives as novel arginine vasopressin V(2) receptor agonists” (Bioorg Med Chem, 2008)
Calls of active or inactive are those of the source. The calls are words filed in the database; no cut-off is given here.

Assays:
[1] = target: Vasopressin V2 receptor (Rattus norvegicus, UniProt Q00788); test: Displacement of [3H]vasopressin from rat vasopressin V2 receptor expressed in CHO cells by microplate scintillation counting; assay type: cell-based
Sequence of Vasopressin V2 receptor (Rattus norvegicus, UniProt Q00788) (Q00788 whole entry): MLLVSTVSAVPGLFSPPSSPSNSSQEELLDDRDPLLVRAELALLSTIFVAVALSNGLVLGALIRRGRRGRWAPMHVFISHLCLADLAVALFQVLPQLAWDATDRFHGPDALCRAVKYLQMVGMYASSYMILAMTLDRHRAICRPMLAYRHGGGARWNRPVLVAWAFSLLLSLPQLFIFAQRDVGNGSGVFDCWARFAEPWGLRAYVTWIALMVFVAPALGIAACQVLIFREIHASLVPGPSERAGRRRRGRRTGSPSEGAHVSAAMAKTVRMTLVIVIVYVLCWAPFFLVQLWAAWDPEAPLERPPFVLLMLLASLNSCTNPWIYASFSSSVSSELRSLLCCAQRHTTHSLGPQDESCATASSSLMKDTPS

[2] = target: T1, Vasopressin V2 receptor (Homo sapiens, UniProt P30518); test: Agonist activity at human vasopressin V2 receptor expressed in CHO cells assessed as cAMP accumulation by HTRF assay; assay type: functional, cell-based
T1 sequence (P30518 whole entry): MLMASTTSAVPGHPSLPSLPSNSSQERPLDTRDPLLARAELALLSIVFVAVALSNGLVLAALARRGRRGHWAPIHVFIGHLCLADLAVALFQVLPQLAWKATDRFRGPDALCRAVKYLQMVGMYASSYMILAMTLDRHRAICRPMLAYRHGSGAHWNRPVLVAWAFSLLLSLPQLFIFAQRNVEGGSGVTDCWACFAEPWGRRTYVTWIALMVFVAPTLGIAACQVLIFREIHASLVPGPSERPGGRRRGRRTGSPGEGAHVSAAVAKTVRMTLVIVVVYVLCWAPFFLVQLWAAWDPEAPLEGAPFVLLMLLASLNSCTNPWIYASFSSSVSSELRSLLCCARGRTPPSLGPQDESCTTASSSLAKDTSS
In short: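 Cells kept in α-MEM with 10% FBS, penicillin/streptomycin and 0.1% amethopterin at 37 °C, 5% CO₂, grown to subconfluence, then serum-starved 24 h. Medium changed to α-MEM with 1 mmol/L IBMX and 0.1% BSA, compound added for 10 min at 37 °C. Lysis in PBS/0.2% Triton X-100, cAMP read by HTRF. Triplicate.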

[3] = target: T1, Vasopressin V2 receptor; test: Intrinsic activity at human vasopressin V2 receptor expressed in CHO cells assessed as cAMP accumulation by HTRF assay relative to arginine vasopressin; assay type: functional, cell-based
[4] = target: T1, Vasopressin V2 receptor; test: Displacement of [3H]vasopressin from human vasopressin V2 receptor expressed in CHO cells by microplate scintillation counting; assay type: cell-based

SMILES | Ki [1] | Activity [2] | Activity [3] | EC50 [2] | Ki [4]
O=C(/C=C1/c2ccccc2N(C(=O)c2ccc(NC(=O)c3ccccc3-c3ccccc3)cc2)CCC1(F)F)NCc1ccccn1 | 0.4 nM | inactive | – | – | –
CN1CCN(c2ccc(C(=O)N3CCC(F)(F)/C(=C\C(=O)NCc4ccccn4)c4ccccc43)c(Cl)c2)CC1 | – | – | 35.5% | > 10 µM | 170 nM
CC(C)c1ccn(-c2ccc(C(=O)N3CCC(F)(F)/C(=C\C(=O)NCc4ccccn4)c4ccccc43)c(Cl)c2)n1 | – | – | 4.9% | > 10 µM | 18 nM

Next, values leading:

Ki [1] | Activity [2] | Activity [3] | EC50 [2] | Ki [4] | SMILES
19 nM | – | – | – | – | Cc1ccn(-c2ccc(C(=O)N3CCC(F)(F)/C(=C\C(=O)NCc4ccccn4)c4ccccc43)c(Cl)c2)n1
– | – | 86.8% | > 10 µM | 21 nM | CCc1ccn(-c2ccc(C(=O)N3CCC(F)(F)/C(=C\C(=O)NCc4ccccn4)c4ccccc43)c(Cl)c2)n1
